Here are results for 2 compounds from ChEMBL document CHEMBL4834403, “Design and Synthesis of Novel Epigenetic Inhibitors Targeting Histone Deacetylases, DNA Methyltransferase 1, and Lysine Methyltransferase G9a with In Vivo Efficacy in Multiple Myeloma” (J Med Chem, 2021).

The term inhibition denotes the relative decrease from the control value, in per cent. What is called CL/F is the apparent clearance, not corrected for the fraction that reaches the circulation. One may read the half-life as the time needed for the level to fall by half in the phase considered. The low end stands for rapid decline, the high end for slow decline. Broadly, the IC50 is the concentration needed to halve the response being measured. Read a low IC50 as greater potency.

In one series the target is T1, CYP1A2 (Homo sapiens, UniProt P05177).
T1 sequence (P05177 whole entry): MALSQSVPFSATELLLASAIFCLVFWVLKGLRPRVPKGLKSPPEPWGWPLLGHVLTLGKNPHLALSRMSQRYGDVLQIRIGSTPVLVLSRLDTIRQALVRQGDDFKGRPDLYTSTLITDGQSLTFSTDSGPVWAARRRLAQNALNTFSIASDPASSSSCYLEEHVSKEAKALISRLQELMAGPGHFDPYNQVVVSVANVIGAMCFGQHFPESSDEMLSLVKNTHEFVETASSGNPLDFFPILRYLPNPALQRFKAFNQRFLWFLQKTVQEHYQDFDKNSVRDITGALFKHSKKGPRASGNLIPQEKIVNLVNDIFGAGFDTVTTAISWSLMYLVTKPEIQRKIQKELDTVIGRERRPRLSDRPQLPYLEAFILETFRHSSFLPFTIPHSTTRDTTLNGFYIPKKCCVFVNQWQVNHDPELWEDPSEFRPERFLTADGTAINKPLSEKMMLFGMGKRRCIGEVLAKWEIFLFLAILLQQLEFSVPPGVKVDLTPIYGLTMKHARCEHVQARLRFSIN
Kind of series: Inhibition of CYP1A2 in human liver microsomes at 10 uM incubated for 10 mins in presence of NADPH by LC-MS/MS analysis relative to control. The format is ADME. For orientation: Liver microsomes are vesicles of endoplasmic reticulum, rich in cytochrome P450 enzymes.

Series [1] can be described thus: Toxicity in BALB/c RAG2-/- gammaC-/- mouse xenografted with human MM1.S cells assessed as effect on body weight at 10 mg/kg, ip administered for 5 consecutive days followed by 2 days rest and measured after 35 days. Type of series: organism-based. Conditions: in vivo, 840 h, time 35 day. A general note: In xenograft studies the graft and the host belong to different species.

Series [2] in a line: Apparent oral clearance in BALB/c RAG2-/- gammaC-/- mouse at 10 mg/kg, ip measured up to 24 hrs by UPLC-triple quadrupole MS analysis. The format is ADME, organism-based. Conditions: in vivo.
A short description of series [3]: Half life in BALB/c RAG2-/- gammaC-/- mouse at 10 mg/kg, ip measured up to 24 hrs by UPLC-triple quadrupole MS analysis. Type of series: ADME, organism-based. Conditions: in vivo.
The target in series [4] is T2, Protein deacetylase HDAC6 (Homo sapiens, UniProt Q9UBN7).
T2 sequence (Q9UBN7 whole entry): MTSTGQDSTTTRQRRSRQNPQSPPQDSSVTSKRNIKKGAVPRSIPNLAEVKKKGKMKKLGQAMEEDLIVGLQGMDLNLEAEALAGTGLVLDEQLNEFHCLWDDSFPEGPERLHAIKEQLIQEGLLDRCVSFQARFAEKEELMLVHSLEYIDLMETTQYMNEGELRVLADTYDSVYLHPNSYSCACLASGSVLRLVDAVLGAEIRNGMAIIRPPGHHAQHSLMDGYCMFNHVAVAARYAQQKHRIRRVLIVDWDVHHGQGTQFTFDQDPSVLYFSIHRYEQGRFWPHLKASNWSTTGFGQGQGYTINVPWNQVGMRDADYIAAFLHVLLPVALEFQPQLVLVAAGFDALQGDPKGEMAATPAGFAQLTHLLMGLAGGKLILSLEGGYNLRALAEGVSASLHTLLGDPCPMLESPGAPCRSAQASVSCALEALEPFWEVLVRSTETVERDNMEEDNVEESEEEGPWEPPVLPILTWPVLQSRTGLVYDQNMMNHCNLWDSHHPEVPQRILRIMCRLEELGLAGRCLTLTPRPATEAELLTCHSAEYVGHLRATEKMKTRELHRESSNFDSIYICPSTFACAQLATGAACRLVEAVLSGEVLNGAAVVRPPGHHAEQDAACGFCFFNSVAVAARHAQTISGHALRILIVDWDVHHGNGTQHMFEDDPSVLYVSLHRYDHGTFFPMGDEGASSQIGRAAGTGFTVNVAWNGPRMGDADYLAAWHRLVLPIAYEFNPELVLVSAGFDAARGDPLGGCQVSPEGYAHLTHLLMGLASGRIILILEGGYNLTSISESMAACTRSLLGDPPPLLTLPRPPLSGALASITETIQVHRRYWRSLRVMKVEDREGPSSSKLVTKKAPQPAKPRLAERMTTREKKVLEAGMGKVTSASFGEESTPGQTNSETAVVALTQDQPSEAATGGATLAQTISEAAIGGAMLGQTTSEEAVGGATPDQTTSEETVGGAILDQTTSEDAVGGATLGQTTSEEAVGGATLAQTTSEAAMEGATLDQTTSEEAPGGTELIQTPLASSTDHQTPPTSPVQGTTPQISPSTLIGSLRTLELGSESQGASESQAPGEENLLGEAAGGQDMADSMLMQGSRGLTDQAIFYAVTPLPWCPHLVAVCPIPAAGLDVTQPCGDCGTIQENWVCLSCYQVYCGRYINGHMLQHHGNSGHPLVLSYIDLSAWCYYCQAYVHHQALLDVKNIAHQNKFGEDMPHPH
Kind of series: Inhibition of full length human N-terminal GST-tagged HDAC6 using fluorogenic acetylated peptide as substrate incubated for 30 mins by fluorescence plate reader assay.

A further series concerns MM1.S. Kind of series: Induction of DNA hypomethylation in human MM1.S cells assessed as CPG hypomethylation at position 3 at 2 uM measured after 5 days relative to control. Type of series: cell-based. Conditions: time 5.0 day. The essentials:
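MM1.S cells dosed every day for 5 days at 2 μM or 10 nM. DNA methylation at CpGs of the POU4F2 promoter read by pyrosequencing; run in duplicate.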

Turning to `COc1cc2nc(-c3ccc(C)o3)cc(NCC3CCN(c4ncc(C(=O)NO)cn4)CC3)c2cc1OC`, the inhibition at 10 min, 10 µM on CYP1A2 was 58.8%. The Activity entry in series [1] is “Non-Toxic”. In addition, the CL/F in series [2] is 13.3 mL/min. The same compound gave a half-life in series [3] of 3.8 h.
On to `COc1cc2c(NCC3CCN(c4ncc(C(=O)NO)cn4)CC3)cc(-c3ccc(C)o3)nc2cc1OCCCN1CCCC1`, for which 152 nM corresponded to half-maximal inhibition in series [4] (IC50). For the same compound, the Activity in the series on MM1.S was 15%.
